Results reported in the M2OR odorant receptor database.
Changes are numbered by the printed parent chain.

What was measured:
Conditions in all cases: stereoisomer not certain
[1] = molecular target: T1, OR6C65 (Homo sapiens) (UniProt A6NJZ3)
T1 sequence (whole entry): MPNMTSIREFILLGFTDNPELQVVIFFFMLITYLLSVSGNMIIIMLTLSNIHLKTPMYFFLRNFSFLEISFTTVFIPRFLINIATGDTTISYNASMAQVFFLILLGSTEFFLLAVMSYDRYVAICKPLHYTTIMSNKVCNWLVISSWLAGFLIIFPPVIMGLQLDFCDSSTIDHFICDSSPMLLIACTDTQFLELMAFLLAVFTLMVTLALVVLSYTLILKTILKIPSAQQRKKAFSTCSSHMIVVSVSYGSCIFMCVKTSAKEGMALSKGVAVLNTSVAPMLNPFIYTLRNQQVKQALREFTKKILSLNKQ
Summary of the method: (§1)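 Whether a receptor–molecule pair is responsive (active) rests on the original authors' judgment that its measured signal was statistically different from baseline. Pairs without that judgment are non-responsive (inactive). Sources used varied assay methods, commonly transient luciferase assays in mammalian cell lines.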

[2] = molecular target: T2, OR6C68 (Homo sapiens) (UniProt A6NDL8)
T2 sequence (whole entry): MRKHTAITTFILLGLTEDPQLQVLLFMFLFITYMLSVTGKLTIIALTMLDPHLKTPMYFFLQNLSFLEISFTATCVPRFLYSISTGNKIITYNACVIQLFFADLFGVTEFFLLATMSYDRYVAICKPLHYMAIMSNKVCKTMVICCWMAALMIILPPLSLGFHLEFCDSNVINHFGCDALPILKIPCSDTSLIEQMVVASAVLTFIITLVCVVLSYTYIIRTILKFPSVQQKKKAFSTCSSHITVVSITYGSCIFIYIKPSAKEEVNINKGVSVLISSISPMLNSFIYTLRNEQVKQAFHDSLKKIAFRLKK
Summary of the method: as §1

[3] = molecular target: T3, OR6C70 (Homo sapiens) (UniProt A6NIJ9)
T3 sequence (whole entry): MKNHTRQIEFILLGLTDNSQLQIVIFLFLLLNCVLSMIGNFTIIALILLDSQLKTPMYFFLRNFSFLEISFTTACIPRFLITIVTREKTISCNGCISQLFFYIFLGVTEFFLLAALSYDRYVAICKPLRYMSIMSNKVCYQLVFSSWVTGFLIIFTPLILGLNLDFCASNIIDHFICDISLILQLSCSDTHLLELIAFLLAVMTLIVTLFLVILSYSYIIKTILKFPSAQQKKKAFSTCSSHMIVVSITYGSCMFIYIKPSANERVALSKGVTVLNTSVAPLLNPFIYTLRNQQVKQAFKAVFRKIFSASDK
Summary of the method: as §1

[4] = molecular target: T4, OR6C74 (Homo sapiens) (UniProt A6NCV1)
T4 sequence (whole entry): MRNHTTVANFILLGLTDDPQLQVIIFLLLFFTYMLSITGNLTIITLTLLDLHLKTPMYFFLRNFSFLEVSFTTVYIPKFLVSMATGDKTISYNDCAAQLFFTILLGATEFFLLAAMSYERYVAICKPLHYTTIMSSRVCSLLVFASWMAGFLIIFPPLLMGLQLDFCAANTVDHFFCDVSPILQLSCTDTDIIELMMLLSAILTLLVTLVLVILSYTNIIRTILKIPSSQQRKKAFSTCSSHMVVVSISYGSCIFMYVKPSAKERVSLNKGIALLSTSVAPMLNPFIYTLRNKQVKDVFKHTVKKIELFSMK
Summary of the method: as §1

[5] = molecular target: T5, OR6C75 (Homo sapiens) (UniProt A6NL08)
T5 sequence (whole entry): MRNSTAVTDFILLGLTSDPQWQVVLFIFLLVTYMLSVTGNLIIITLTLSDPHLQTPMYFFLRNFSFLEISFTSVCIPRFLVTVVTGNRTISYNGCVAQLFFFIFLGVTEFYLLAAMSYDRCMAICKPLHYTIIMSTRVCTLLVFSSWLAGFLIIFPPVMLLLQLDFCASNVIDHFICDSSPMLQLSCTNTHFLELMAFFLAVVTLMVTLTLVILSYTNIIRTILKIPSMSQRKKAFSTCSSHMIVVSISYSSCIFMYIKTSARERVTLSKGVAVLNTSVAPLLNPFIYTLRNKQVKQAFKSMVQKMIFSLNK
Summary of the method: as §1

[6] = molecular target: T6, OR6C76 (Homo sapiens) (UniProt A6NM76)
T6 sequence (whole entry): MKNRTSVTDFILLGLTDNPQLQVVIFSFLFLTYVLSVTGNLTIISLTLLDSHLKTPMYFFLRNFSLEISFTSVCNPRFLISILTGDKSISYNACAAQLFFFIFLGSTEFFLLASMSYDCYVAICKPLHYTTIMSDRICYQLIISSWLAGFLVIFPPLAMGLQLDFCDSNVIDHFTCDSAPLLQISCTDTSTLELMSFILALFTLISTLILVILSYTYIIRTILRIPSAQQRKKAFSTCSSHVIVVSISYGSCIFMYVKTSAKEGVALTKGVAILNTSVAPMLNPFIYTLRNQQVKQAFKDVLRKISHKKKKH
Summary of the method: as §1

[7] = molecular target: T7, OR6F1 (Homo sapiens) (UniProt Q8NGZ6)
T7 sequence (whole entry): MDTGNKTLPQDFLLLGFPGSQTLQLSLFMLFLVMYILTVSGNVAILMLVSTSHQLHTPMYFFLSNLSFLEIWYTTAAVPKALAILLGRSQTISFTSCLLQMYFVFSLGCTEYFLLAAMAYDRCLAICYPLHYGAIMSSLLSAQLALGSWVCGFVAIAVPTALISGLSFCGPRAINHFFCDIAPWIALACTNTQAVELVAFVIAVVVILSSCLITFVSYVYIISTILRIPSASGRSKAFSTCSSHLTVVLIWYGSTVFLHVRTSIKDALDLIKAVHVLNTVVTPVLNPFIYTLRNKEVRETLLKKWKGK
Summary of the method: as §1

[8] = molecular target: T8, OR6J1 (Homo sapiens) (UniProt Q8NGC5)
T8 sequence (whole entry): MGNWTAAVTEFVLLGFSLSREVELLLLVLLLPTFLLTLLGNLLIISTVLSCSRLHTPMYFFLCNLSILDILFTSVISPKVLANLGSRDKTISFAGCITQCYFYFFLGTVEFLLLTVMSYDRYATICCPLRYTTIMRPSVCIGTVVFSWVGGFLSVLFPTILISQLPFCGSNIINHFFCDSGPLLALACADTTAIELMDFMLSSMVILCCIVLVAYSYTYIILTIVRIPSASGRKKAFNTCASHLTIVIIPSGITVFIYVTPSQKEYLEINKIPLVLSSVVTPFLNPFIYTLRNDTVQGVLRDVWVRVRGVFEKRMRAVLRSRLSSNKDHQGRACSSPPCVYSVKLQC
Summary of the method: as §1

[9] = molecular target: T9, OR6K2 (Homo sapiens) (UniProt Q8NGY2)
T9 sequence (whole entry): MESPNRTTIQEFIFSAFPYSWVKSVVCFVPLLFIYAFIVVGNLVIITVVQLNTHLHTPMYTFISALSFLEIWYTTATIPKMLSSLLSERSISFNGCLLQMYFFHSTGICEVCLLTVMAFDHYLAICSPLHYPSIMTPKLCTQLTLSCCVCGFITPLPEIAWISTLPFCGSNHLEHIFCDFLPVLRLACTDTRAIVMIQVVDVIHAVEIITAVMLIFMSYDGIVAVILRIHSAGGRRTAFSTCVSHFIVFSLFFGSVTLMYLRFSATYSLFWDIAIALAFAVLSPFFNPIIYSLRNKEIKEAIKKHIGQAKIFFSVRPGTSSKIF
Summary of the method: as §1

[10] = molecular target: T10, OR6K3 (Homo sapiens) (UniProt Q8NGY3)
T10 sequence (whole entry): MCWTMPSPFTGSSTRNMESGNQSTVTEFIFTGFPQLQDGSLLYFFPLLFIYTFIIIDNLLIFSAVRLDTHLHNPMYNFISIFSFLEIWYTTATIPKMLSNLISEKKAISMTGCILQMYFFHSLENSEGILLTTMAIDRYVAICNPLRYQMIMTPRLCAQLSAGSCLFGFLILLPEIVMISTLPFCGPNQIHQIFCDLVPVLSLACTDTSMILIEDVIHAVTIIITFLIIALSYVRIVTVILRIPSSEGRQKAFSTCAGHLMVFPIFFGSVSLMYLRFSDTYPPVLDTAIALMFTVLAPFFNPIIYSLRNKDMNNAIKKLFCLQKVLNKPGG
Summary of the method: as §1

[11] = molecular target: T11, OR6K6 (Homo sapiens) (UniProt Q8NGW6)
T11 sequence (whole entry): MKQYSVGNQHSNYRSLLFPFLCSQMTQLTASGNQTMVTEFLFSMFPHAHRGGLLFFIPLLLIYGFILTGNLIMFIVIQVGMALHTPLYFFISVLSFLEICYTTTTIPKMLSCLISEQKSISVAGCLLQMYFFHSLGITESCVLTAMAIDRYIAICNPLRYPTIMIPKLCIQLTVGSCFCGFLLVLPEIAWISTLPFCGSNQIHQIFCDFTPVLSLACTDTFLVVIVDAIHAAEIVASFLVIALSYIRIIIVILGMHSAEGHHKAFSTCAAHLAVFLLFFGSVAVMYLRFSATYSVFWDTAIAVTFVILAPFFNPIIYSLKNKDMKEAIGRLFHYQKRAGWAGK
Summary of the method: as §1

[12] = molecular target: T12, OR6M1 (Homo sapiens) (UniProt Q8NGM8)
T12 sequence (whole entry): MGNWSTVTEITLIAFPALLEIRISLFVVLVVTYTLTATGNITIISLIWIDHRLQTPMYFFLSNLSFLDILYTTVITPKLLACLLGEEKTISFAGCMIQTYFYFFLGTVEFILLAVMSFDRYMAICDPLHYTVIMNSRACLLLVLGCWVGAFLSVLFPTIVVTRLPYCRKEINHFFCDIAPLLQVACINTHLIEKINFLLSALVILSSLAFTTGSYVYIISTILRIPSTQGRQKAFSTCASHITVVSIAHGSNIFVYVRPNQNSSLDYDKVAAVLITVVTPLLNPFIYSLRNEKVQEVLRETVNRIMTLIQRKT
Summary of the method: as §1

[13] = molecular target: T13, OR6N1 (Homo sapiens) (UniProt Q8NGY5)
T13 sequence (whole entry): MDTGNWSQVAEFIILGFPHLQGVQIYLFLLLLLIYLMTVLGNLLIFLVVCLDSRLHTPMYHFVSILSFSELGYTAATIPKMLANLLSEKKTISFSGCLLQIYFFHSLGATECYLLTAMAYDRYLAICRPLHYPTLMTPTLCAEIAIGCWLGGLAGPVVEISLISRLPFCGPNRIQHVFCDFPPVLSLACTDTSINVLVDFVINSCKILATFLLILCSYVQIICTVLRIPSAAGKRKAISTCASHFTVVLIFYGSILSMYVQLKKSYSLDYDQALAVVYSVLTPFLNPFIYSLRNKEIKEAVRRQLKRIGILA
Summary of the method: as §1

[14] = molecular target: T14, OR6N2 (Homo sapiens) (UniProt Q8NGY6)
T14 sequence (whole entry): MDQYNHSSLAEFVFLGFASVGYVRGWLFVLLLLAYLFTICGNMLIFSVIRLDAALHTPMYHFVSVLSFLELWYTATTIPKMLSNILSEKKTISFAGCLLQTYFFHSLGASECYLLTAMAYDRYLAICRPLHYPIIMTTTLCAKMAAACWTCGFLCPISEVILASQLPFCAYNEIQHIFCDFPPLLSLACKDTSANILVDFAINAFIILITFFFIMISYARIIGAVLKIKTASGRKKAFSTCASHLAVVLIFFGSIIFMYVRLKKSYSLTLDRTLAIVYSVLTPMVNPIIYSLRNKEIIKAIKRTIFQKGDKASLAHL
Summary of the method: as §1

[15] = molecular target: T15, OR6P1 (Homo sapiens) (UniProt Q8NGX9)
T15 sequence (whole entry): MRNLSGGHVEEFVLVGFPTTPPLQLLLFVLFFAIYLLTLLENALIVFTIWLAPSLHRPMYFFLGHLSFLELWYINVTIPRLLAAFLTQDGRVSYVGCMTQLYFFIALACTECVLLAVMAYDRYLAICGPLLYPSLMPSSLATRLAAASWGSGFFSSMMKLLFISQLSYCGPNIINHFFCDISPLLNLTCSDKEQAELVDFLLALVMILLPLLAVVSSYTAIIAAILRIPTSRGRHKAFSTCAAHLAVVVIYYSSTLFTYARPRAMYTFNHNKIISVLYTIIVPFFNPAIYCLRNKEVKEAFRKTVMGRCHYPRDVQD
Summary of the method: as §1

[16] = molecular target: T16, OR6Q1 (Homo sapiens) (UniProt Q8NGQ2)
T16 sequence (whole entry): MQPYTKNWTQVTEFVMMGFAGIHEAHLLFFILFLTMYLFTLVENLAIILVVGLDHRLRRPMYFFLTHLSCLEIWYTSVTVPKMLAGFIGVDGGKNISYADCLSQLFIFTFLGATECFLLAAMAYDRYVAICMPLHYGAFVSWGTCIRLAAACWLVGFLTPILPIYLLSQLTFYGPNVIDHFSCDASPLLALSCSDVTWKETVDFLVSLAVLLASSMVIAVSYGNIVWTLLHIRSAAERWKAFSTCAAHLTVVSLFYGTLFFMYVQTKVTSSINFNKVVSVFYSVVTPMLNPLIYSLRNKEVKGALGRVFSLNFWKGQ
Summary of the method: as §1

[17] = molecular target: T17, OR6J1 (Homo sapiens) (UniProt Q8NGC5); remark: listed apart in the source
T17 sequence (whole entry): T8 sequence (whole entry) with P250S
Summary of the method: as §1

[18] = tested on: T18, OR6K3
T18 sequence (whole entry): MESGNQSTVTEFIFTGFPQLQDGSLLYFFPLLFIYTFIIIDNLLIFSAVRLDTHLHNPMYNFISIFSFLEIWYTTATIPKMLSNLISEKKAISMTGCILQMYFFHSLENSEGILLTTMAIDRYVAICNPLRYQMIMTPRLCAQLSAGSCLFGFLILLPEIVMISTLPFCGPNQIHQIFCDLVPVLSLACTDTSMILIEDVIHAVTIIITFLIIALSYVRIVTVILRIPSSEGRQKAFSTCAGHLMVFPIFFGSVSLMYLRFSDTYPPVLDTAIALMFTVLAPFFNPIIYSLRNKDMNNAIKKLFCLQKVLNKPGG
Summary of the method: as §1

[19] = tested on: T19, OR6M1 R224C
T19 sequence (whole entry): T12 sequence (whole entry) with R224C
Summary of the method: as §1

[20] = tested on: T20, OR6M1 T276K
T20 sequence (whole entry): T12 sequence (whole entry) with T276K
Summary of the method: as §1

Measured: odorant receptor agonist call;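 also: active if original authors judged signal statistically different from baseline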

CCCCCC(S)C(C)CO (stereo unspecified)
not listed: [17] | [18] | [19] | [20]
inactive: all other assays above

CC1=C(O)C(=O)C(C)O1 (stereo unspecified)
not listed: [8] | [10]
inactive: all other assays above

CCC(S)C(C)CO (stereo unspecified)
not listed: [17] | [18] | [19] | [20]
inactive: all other assays above

CCCCC(S)C(C)CO (stereo unspecified)
not listed: [17] | [18] | [19] | [20]
inactive: all other assays above
